Measured values from different studies.
Compare with care: the assays were run in different laboratories.
HTR2C: 5-hydroxytryptamine receptor 2C (HTR2C, Homo sapiens, UniProt P28335)

SMILES	target	effect on	mode	technique	concentration	endpoint	result
COc1cc2c(cc1OC)-c1c(OC)c(OC)cc3c1[C@H](C2)N(C)CC3	HTR2C	ligand displacement	–	radioligand	10 µM	inhibition	79%
COc1cc(CCNC(C)c2ccccc2O)c(OC)cc1Br (stereo not shown)	HTR2C	calcium signal	agonist	–	–	Emax	92%
CCOC(=O)Cc1c2c3c(cc(OC)c(OC)c3c3cc(OC)c(OC)cc13)CCN2C	5-hydroxytryptamine receptor 2B (HTR2B, Homo sapiens, UniProt P41595)	ligand displacement	–	radioligand	10 µM	inhibition	43%
Nc1ncnc2c1ncn2[C@@H]1O[C@H](C[C@@H](N)CC[C@H](N)C(=O)O)[C@@H](O)[C@H]1O	mRNA cap guanine-N(7) methyltransferase (RNMT, Homo sapiens, UniProt O43148)	enzyme activity	inhibitor	–	12.5 µM	inhibition	61.8%
[2H]c1c([2H])c([C@]2([2H])CCCN2C(=O)C(C)(C)Oc2ccc3cn[nH]c3c2)c([2H])c([2H])c1C([2H])([2H])[2H]	Tyrosine-protein kinase receptor TYRO3 (TYRO3, Homo sapiens, UniProt Q06418)	binding	–	competition with immobilised ligand	1 µM	remaining binding	57%
COc1cc(CCNCc2ccccc2O)c(OC)cc1C#N	HTR2C	G protein activation	agonist	BRET	–	Emax	122%
COc1cc2c3c(c1OC)-c1c(OC)ccc(Cl)c1CC3N(C)CC2 (racemic)	HTR2C	ligand displacement	–	radioligand	10 µM	inhibition	80%
O=P(O)(O)O[C@H]1[C@H](OP(=O)(O)O)[C@@H](OP(=O)(O)O)[C@H](OP(=O)(O)O)[C@@H](OP(=O)(O)O)[C@H]1OP(=O)(O)O	Toxin B (tcdB, Clostridioides difficile, UniProt P18177)	binding	–	ITC	–	residence time	0.4 min
COc1cc(CCNC(C)c2ccccc2)c(OC)cc1C#N (stereo not shown)	HTR2C	calcium signal	agonist	–	–	Emax	41%
CC(C)CC(=O)OC[C@H]1O[C@@](C#N)(c2ccc3c(N)ncnn23)[C@H](O)[C@@H]1O	B2 bradykinin receptor (BDKRB2, Homo sapiens, UniProt P30411)	cell-free assay	–	–	20 µM	inhibition	-2%
